Screening results deposited in PubChem by several laboratories.
In the library only some 3.9% were active in any assay of this set; here they are far more common.
FLuc inh counter – inhibits firefly luciferase, flagging false hits in luciferase inhibition screens. ATPLite firefly luciferase biochemical luminescence, 10 min. inhibition, % at 10 µM. hit rate 1.5% among 200,000;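 active = inhibition above about 50% when tested at 10 µM, limit read from the data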
FLuc stim CS – affects firefly luciferase, flagging false hits in luciferase stimulation screens. P08659. ATPlite luciferase biochemical, luminescence, 10 min; 0 = ATP-free wells, 1 = DMSO control. 200,000 tested, under 10 active. activation factor at 10 µM;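 active = luciferase activation factor, scaled between plate controls, of at least 2 with compound at 10 µM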
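Material: Luciferase/luciferin reagent mix | Doses: Test compounds dosed from 2 mM stocks in 100% DMSO | Timing: 10 min incubation after luciferase reagent addition, room temperature | Measured by: Luminescence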
NF-kB expr up – raises NF-kB expression in human neuronal cells. NF-kB reporter expression; stronger effect = higher value. fold change at 12.5 µM. hit rate 1.6% among 190,000; in the data active = fold change above about 3.3
APP 5'UTR act – activates APP 5'UTR luciferase reporter. SH-SY5Y APP 5'UTR luciferase reporter, luminescence; zero percent = DMSO vehicle wells. activation, % at 2 µM. hit rate 1% among 190,000. AID 1276;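 active = activation above a set limit, based on mean plus 3 SD of controls, cut at about 140% in these data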
Rad51 HR inh – blocks human Rad51 in homologous recombination; hit rate 0.085% among 200,000; hRad51 DNA strand exchange, fluorescence dequenching; AID 1385; inhibition, % at 10 µM;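 active = inhibition above 40% at the single screening dose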;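 also: 0% = DMSO control wells and 100% = blanks with heterologous ssDNA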
Target sequence (Q06609 whole entry, looked up): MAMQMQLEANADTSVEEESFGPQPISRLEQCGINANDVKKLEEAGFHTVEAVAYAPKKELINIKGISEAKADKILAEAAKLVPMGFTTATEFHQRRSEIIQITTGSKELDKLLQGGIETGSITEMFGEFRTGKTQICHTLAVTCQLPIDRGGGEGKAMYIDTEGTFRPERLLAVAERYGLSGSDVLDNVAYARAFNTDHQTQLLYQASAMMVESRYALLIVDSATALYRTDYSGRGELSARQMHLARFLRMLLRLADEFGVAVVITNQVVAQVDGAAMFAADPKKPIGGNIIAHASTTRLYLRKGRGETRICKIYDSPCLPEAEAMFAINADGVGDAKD
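System: hRad51 filaments on single-stranded DNA; reagent: Fluorescein- and BHQ1-tagged 47-mer duplex; compound dosing: one concentration, 10 µM final; timing: filaments 15 min 37 °C, then compound 30 min; measured by: fluorescein emission 520 nm, excitation 485 nm; benchmarks: per-plate controls and blanks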
STAT1 act – increases IFN-gamma driven STAT1 reporter signal; activation (% of control), % at 5.5 µM; hit rate 2.6% among 200,000; AID 932; NIH 3T3 STAT1-luciferase reporter, luminescence; 100% = IFN-gamma alone, no compound;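 active = activation above the screen-wide mean activation plus 3 SD, cut at about 130% in these data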;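 also: raw ratio to IFN-gamma control signal so 100% means no change and 0% no light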
* marks the source's active call; other numbers are inactive results; . = not tested or not shown.

SMILES | FLuc inh counter | FLuc stim CS | NF-kB expr up | APP 5'UTR act | Rad51 HR inh | STAT1 act
Cc1cc(C(=O)COC(=O)[C@H](C)NC(=O)c2ccco2)c(C)n1Cc1ccco1 | 56* | 0.4 | 1.2 | 10 | 11 | 104
CCOc1ccc(-c2nnn(CC(=O)NCc3ccco3)n2)cc1OCC | -4 | 1 | 1.1 | -15 | 5 | 95
O=C(COC(=O)c1cccnc1Cl)c1ccc(OC(F)F)cc1 | 54* | 0.5 | 1.4 | 6 | 26 | 99
COC(=O)c1ccc(OC(=O)c2ccco2)cc1 | 7 | 0.9 | 1.3 | 14 | -8 | 96
CCCCn1nc2cc(C(=O)NCCc3cccs3)ccc2c1OCC | -9 | 1.1 | 1.3 | 7 | 1 | 113
COC(=O)c1cccc(COC(=O)c2cccnc2SC)c1 | -6 | 1.1 | 3.5* | 19 | 11 | 113
COc1ccc(CC(=O)NNC(=S)Nc2ccccc2)cc1Cl | 2 | 1 | 1.1 | -1 | -4 | 104
O=C(Nc1ccccc1)[C@@H]1CC=C[C@@H]2CCN(Cc3ccc(Cl)c(Cl)c3)C(=O)[C@@H]21 | . | . | . | . | -5 | .
O=C(Nc1ncc(Cc2ccc(SC(F)F)cc2)s1)c1ccccc1 | -4 | 1 | 3.6* | -86 | . | 120
Cc1cccc(-c2nc3sc(C)cc3c(=O)o2)c1 | 12 | 0.9 | 1.5 | 2 | -5 | 103
CN(C)c1ccc(/C=C2\C(=N)N3C(=NC2=O)Sc2cc(S(C)(=O)=O)ccc23)cc1 | . | . | . | . | -492 | .
CS(=O)(=O)c1ccccc1COC(=O)Nc1ccc(Cl)cc1 | -3 | 1 | 1.5 | 27 | 3 | 107
Cc1nc(NC(=O)c2ccc([N+](=O)[O-])cc2Cl)sc1C(=O)N(C)C | -2 | 1 | 1 | -14 | 8 | 92
Cc1ccnc(NC(=O)c2cc3ccccc3oc2=O)c1 | 54* | 0.5 | 5.9* | 152* | -1 | 144*
CC(=O)c1cc(N2CCC(C(=O)O)CC2)ccc1[N+](=O)[O-] | -1 | 1 | 1.1 | 6 | -9 | 104
C/C=C(\C)CN1CCCC(CO)(Cc2ccccc2)C1 (centres undefined) | -6 | 1.1 | 1.4 | 12 | -3 | 92
CCCCOc1ccc(C2CCC(C(C)=O)C(C)C2)cc1 (centres undefined) | . | . | . | . | 4 | .
COc1ccc2[nH]c(=O)c(-c3nnn(-c4ccc(Cl)c(Cl)c4)n3)cc2c1 | . | . | . | . | 8 | .
COc1cccc2cc(-c3nnc(-c4ccccc4)o3)c(=O)oc12 | 91* | 0.1 | 1.9 | 138* | 1 | 120
Fc1ccc(/C=N/Nc2nc3ccccc3[nH]2)cc1F | 18 | 0.8 | 1.6 | 24 | 14 | 122
COc1ccc(-c2csc(N(CCCN(C)C)C(=O)c3cccs3)n2)cc1 | -6 | 1.1 | 0.99 | 9 | 1 | 105
O=C(Oc1ccccc1/C=C\C(=O)c1cc2ccccc2o1)c1cccc(F)c1 | 17 | 0.8 | 4* | 76 | -14 | 102
Brc1ccc(-c2csc(-c3ccncc3)n2)cc1 | 4 | 1 | 2 | 22 | -7 | 128
O=S(=O)(c1ccccc1)n1cc(-c2ccccn2)c(N2CCOCC2)n1 | -5 | 1 | 1.1 | 213* | -12 | 104
O=C(O)COc1ccccc1/C=N/NC(=O)CNC(=O)c1ccc(F)cc1 | . | . | . | . | 12 | .
SMILES | FLuc inh counter | FLuc stim CS | NF-kB expr up | APP 5'UTR act | Rad51 HR inh | STAT1 act
O=C(Nc1ccc2c(c1)OCO2)c1ccc(Cl)s1 | 61* | 0.4 | 9.8* | 184* | 4 | 130*
COc1ccc(C(CC(=O)Nc2nccs2)n2cccc2)cc1 (centres undefined) | 26 | 0.7 | 4.5* | 194* | -2 | 156*
NNC(=S)Nc1c(Br)cc(F)cc1Br | . | . | . | . | -2 | .
Cc1nn(-c2cccc(Cl)c2)c2nc(-c3ccncc3)cc(C(=O)N3CCOCC3)c12 | -6 | 1.1 | 0.67 | -11 | 16 | 106
CCN(CC)C(=O)C(=O)c1cccn1-c1c(Cl)cccc1C#N | -10 | 1.1 | 1.4 | 16 | -1 | 97
c1coc(CNc2nc(-c3cccs3)cs2)c1 | 35 | 0.6 | 2.5 | 40 | -9 | 127
CC(=O)NS(=O)(=O)c1ccc(N=c2ssc3c2-c2ccc(C)cc2NC3(C)C)cc1 | -3 | 1 | 1.6 | -4 | 6 | 134*
CCOC(=O)C1CCN(Cc2ccc(O)c3ncccc23)CC1 | -5 | 1.1 | 10* | -41 | -5 | 96
O=C(CN1C(=O)C2CC=CCC2C1=O)Nc1nc2ccccc2s1 (centres undefined) | 1 | 1 | 1.2 | 15 | 28 | 127
O=C(O)c1ccc(/C=C/c2ccc3cccc(O)c3n2)cc1 | 15 | 0.9 | 3.2 | 89 | -12 | 96
O=Cc1c(C(=O)O)n(CC(=O)O)c2ccccc12 | -6 | 1.1 | 0.93 | -7 | -5 | 99
Cc1sc2ncnc(N=Nc3c(O)[nH]c4ccccc34)c2c1C | 50* | 0.5 | 0.77 | 25 | 0 | 106
NS(=O)(=O)c1ccc(CCNC(=O)CSc2nc3ccccc3c(=O)n2CCC(=O)N2CCCCC2)cc1 | 53* | 0.5 | 2.4 | 2 | 11 | 96
CC(=O)Oc1ccccc1C(=O)Oc1ccc(/C=N/n2cnnc2)cc1 | -7 | 1.1 | 1.1 | -9 | -5 | 99
O=C(Nc1nnc(-c2cccs2)s1)C1CC1 | -6 | 1.1 | 1.7 | 27 | 7 | 130*
CCOc1ccc(OCC(=O)Nc2nccs2)cc1 | 83* | 0.2 | 2.6 | 157* | 0 | 43
O=C(Nc1ccccc1)C1=C[C@@H](c2ccc(Br)cc2)C[C@@H](OCCCCO)O1 | 0 | 1 | 1.5 | 21 | -5 | 129*
CC(c1ccco1)N(C(=O)COc1ccc(Cl)cc1Cl)c1ccccn1 (centres undefined) | 33 | 0.7 | 4* | 197* | -8 | 122
CC1CCN(C(=O)CCc2nnc(-c3ccccc3)o2)CC1 | -3 | 1 | 2.5 | 42 | 9 | 135*
Cc1ccc(N2C(=O)C(NC(=O)c3ccccc3)(C(F)(F)F)C3=C2CC(C)(C)CC3=O)cc1 (centres undefined) | -5 | 1 | 14* | -11 | 0 | 99
CC(C)c1ccc2c(c1)[C@H]1OCC[C@H]1[C@@H](c1cccs1)N2 | 26 | 0.7 | 2 | -86 | 3 | 111
Cc1ccc(C(=O)Oc2ccc(-c3nccc(-c4ccccn4)n3)cc2)cc1 | 3 | 1 | 1.8 | 8 | 10 | 102
COC(=O)Cc1ccc(NC(=S)N2CCCC(CO)C2)cc1 (centres undefined) | 93* | 0.1 | 1.4 | 38 | -4 | 97
CCc1cc2cc(C(=O)Nc3ccccc3F)sc2s1 | 14 | 0.9 | 2.7 | 163* | -11 | 146*
CCn1nnc(NC(=O)c2cccnc2)n1 | -8 | 1.1 | 1.3 | 1 | -2 | 93
O=C(CCc1nnc(-c2ccc3c(c2)OCO3)o1)N1CCC(c2ccc(F)cc2)C1 (centres undefined) | -8 | 1.1 | 1.2 | 50 | 3 | 134*
O=C(COC(=O)CSc1ccc2ccccc2c1Br)NC1CC1 | -5 | 1.1 | 1 | 2 | 9 | 103
CC(=O)Nc1ccc(C(=O)Nc2ccc3c(c2)OCO3)cc1 | -2 | 1 | 1.6 | 9 | 6 | 108
Brc1ccc(-c2csc(/N=C/N3CCCC3)n2)cc1 | 3 | 1 | 1.4 | 29 | -1 | 132*
Nc1nc(CSc2ncccn2)nc(Nc2ccccc2)n1 | 2 | 1 | 2.9 | 46 | -1 | 134*
